This is a sample that favours compounds with a hit; in the whole collection about 3.2% have one here.
NR2E3 ag-1: inhibitors of NR2E3-RetCOR corepressor binding, primary screen, NR2E3 agonist project, biochemical, TR-FRET, GST-NR2E3, biotin-RetCOR. Photoreceptor-specific nuclear receptor (Homo sapiens), Q9Y5X4. 1536-well. inhibition of corepressor binding, % at 4.78 µM. actives 0.12% (n = 320,000);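 active = percent inhibition above the cutoff of mean plus 3 SD of all tested compounds, set per screening campaign, cut at about 20% in these data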;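 note: 0% = DMSO wells and 100% = biotin wells as full block of FRET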
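Material: NR2E3–RetCOR corepressor complex / Incubation: Compound–protein incubation for 5 h at 4 °C / Dosing: compound at 4.8 µM, single dose / Detection: time-resolved FRET / Benchmarks: high control biotin, low control 0.6% DMSO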
NR2E3 ag-2: NR2E3 agonists in two-hybrid cells, primary screen, cell-based, luminescence, CHO-S, Gal4-NCOR/VP16-NR2E3. actives 0.35% (n = 360,000). inhibition of corepressor binding, % at 3.98 µM. luciferase;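 active = inhibition above the mean of all tested compounds plus 3 SD, cut at about 70% in these data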;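 note: 0% = DMSO with NR2E3 transfected cells and 100% = cells lacking NR2E3 construct; higher means lower luciferase signal from less NR2E3 corepressor binding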
DAX1 inh-1: DAX1 (NR0B1) inhibitors on StAR promoter, primary screen, cell-based, luminescence, SF-1 (NR5A1), full-length DAX-1; inhibition, % at 6.8 µM; actives 1.1% (n = 370,000); HEK293T StAR-luciferase reporter, SF-1/DAX-1 repression relief;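 active = inhibition above the mean over all tested compounds plus 3 SD, cut at about 3.6% in these data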;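 note: 0% = DAX-1 cells with DMSO and 100% = cells lacking DAX-1 with DMSO; higher inhibition means more luminescence from relief of DAX-1 repression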
DAX1 inh-2: DAX1 (NR0B1) inhibitors, primary screen, cell-based, HEK293, Gal4-DAX1, luciferase luminescence. HEK293 Gal4-DAX1 luciferase reporter. inhibition, % at 6.75 µM. actives 0.99% (n = 340,000);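 active = inhibition above the mean over all tested compounds plus 3 SD, cut at about 4.2% in these data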;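 note: 0% = DAX1-transfected cells with DMSO and 100% = empty-vector control cells with DMSO; inhibition shows as a rise in luminescence from relieved DAX1 repression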
Target sequence (P51843 207-470 limits assumed): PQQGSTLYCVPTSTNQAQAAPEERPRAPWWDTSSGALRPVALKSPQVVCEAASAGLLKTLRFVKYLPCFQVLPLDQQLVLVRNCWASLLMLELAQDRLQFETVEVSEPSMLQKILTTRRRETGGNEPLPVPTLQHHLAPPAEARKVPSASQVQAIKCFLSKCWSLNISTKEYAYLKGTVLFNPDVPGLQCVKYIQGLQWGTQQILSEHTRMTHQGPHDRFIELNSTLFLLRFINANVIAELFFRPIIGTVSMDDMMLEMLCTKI
SMARCA2 activ: SMARCA2 (BRM) function activators, primary screen, cell-based, luminescence, high throughput. MG213 cells, MMTV-luciferase reporter, dexamethasone, overnight. activation, % at 9.1 µM. actives 1% (n = 370,000). AID 652017, 2013; in the data active = activation above about 7.8%;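 note: 0% = vehicle wells and 100% = reference activator wells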
GASC-1 inh: inhibitors of GASC-1 histone demethylase, primary screen, biochemical, fluorescence, DELFIA europium | inhibition, % at 2.35 µM | actives 0.069% (n = 330,000) | GST-JMJD2C(1-420) H3K9me3 demethylation;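 active = more than half of a compound's replicate wells show inhibition beyond 50%, single wells judged on their own value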;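 note: signal counts dimethyl H3K9 product captured on neutravidin plate; 0% = median of DMSO wells and 100% = 0.3 times that DMSO median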
Target sequence (Q9H3R0 1-420 limits assumed): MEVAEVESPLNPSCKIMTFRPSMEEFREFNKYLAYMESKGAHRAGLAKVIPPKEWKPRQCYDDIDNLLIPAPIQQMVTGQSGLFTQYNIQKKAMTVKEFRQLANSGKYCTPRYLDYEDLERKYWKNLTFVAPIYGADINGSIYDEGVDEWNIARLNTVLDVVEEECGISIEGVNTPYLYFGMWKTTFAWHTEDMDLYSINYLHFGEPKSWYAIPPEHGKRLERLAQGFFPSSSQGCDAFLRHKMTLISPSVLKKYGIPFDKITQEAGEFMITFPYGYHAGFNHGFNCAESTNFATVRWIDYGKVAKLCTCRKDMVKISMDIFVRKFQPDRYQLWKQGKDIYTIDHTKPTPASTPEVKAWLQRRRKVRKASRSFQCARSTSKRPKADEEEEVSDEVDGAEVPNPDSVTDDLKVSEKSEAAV
* marks the source's active call; other numbers are inactive results; . = no result given.

SMILES | NR2E3 ag-1 | NR2E3 ag-2 | DAX1 inh-1 | DAX1 inh-2 | SMARCA2 activ | GASC-1 inh
COCCCNC(=O)c1ccc(Cn2c(=O)c3ccccc3n(Cc3ccc(Br)cc3)c2=O)cc1 | . | . | -1 | . | 0 | .
Nc1cccc(C(=O)OCC(=O)Nc2cccc3c2C(=O)c2ccccc2C3=O)c1 | 5 | -1 | -1 | 0 | 7 | -9
Cc1cccc(NC(=O)CCc2c(C)nn(-c3ccc(N4CCCCC4)nn3)c2C)c1 | 2 | -73 | 3.8* | 0 | 4 | -2
O=C(Nc1ccc(-c2cscn2)cc1)C1CCCN(Cc2ccccc2)C1 (stereo not given) | -1 | -30 | 2 | 0 | 0 | -4
COc1ccc(NC(C)=O)cc1S(=O)(=O)Nc1ccccc1C(=O)N1CCCC1 | 3 | -2 | 1 | 1 | -3 | 4
Cc1ccc(Nc2nc(-c3ccncc3)cs2)cc1 | . | -98 | 4.2* | 1 | 2 | 2
O=C(NCCc1ccccc1)OCc1cn(Cc2ccc(C(F)(F)F)cc2)nn1 | . | . | 0 | . | -2 | .
Cc1ccccc1Cn1c(=O)n(-c2ccccc2)c(=O)c2ccc(C(=O)NCc3ccco3)cc21 | 1 | -8 | 0 | 4.6* | 1 | 21
CN(NC1OC(=O)c2ccccc21)c1ncc(Cl)cc1C(F)(F)F (stereo not given) | 1 | 0 | -1 | . | -2 | -23
COC(=O)[C@]12C[C@H](CC(=O)NCC34CC5CC(CC(C5)C3)C4)C(=O)N(CCc3ccc(OC)c(OC)c3)C1=C[C@H](C1CCCC1)O[C@@H]2C | . | . | -2 | . | -3 | .
O=C(/C=C/c1cccc(F)c1)OCC(=O)c1ccc[nH]1 | . | -32 | -2 | -1 | 7.9* | 9
O=C(CSc1nnc(-c2ccccc2F)n1-c1ccccc1)c1ccc2ccccc2c1 | . | . | 0 | . | -4 | .
CC(C)(C)NNC(=S)Nc1cccc(C(F)(F)F)c1 | 2 | 9 | 0 | 2 | -1 | 54*
O=c1c2sc(-c3ccccc3)cc2nc2n1CCCCC2 | 1 | -139 | 3 | 5.0* | 4 | -12
CCc1ccc(C(=O)Nc2ccc3c(c2)n(C)c(=O)n3C)cc1 | 1 | 20 | 0 | 5.9* | 0 | 18
CC(C)C[C@@H]1COc2cccc(N3CCSCC3)c2S(=O)(=O)N1C | . | . | -1 | . | -1 | .
Cc1ccc(NC(=O)CN(C)C(=O)c2sc3cc(Cl)ccc3c2Cl)cc1 | 0 | -22 | 2 | 0 | 0 | -28
COc1ccc(NC(=O)C/C(C)=N/NC(=O)C(=O)Nc2cccc(Cl)c2C)c(OC)c1 | 2 | -29 | 0 | 0 | 0 | 5
COc1ccccc1NC(=O)C/C(C)=N/NC(=O)COc1c(Br)cc(Br)cc1OC | 0 | 6 | 4.2* | 3 | -5 | 0
CCCCc1nc2cc(C(=O)N3CCNC(=O)C3)ccc2o1 | 1 | -36 | 0 | 0 | -1 | 2
COc1cc(Cl)ccc1OCc1cc(C(=O)NCc2cc(C(C)C)no2)no1 | 3 | -143 | 4.1* | 1 | 7 | 2
Cc1ccccc1COC(=O)c1cc([N+](=O)[O-])ccc1N1CCOCC1 | 1 | -3 | -2 | 1 | 0 | 15
O=C(O)c1ccc(N/N=C/c2cccc(C(F)(F)F)c2)cc1 | 0 | -114 | 4.4* | 4.7* | -1 | -2
O=C(Nc1cccc(Cl)c1)NC1CC2CCC(C1)N2Cc1cccs1 (stereo not given) | 0 | 3 | 1 | 4.6* | 1 | -7
O=S(=O)(c1ccc(F)cc1)N1CCN=C1SCc1cccnc1 | 1 | 4 | 1 | 7.1* | -2 | -6
SMILES | NR2E3 ag-1 | NR2E3 ag-2 | DAX1 inh-1 | DAX1 inh-2 | SMARCA2 activ | GASC-1 inh
CC1Cc2ccccc2N1C(=O)c1ccc(Br)o1 (stereo not given) | 1 | -118 | 3 | 2 | 4 | 0
O=C(Nc1ccc2c(c1)OCO2)c1noc2c1CCCCC2 | 0 | -132 | 4.4* | 0 | 2 | 11
Fc1ccccc1CN1CCC(Cc2ccccc2)CC1 | -1 | 8 | 0 | -1 | -1 | 20
CC1CCC2(CCC(=O)N2CCCOC(=O)Nc2cccc(C(F)(F)F)c2)CC1 (stereo not given) | . | . | 0 | . | -4 | .
CCOc1ccccc1NC(=O)COC(=O)c1cc[n+]([O-])cc1 | -1 | -15 | 0 | 5.4* | -4 | -4
Cc1cccc(C(=O)Nc2ccc3ccccc3c2)c1 | 1 | -124 | 3 | 6.8* | 3 | 1
Cc1ccc(-c2cc(C(=O)NN=Cc3cc(Br)ccc3O)[nH]n2)cc1C | . | . | -4 | . | -4 | .
COc1ccc(C(C(=O)N(C)C2CCCC2)N(Cc2ccc(F)cc2)C(=O)c2csc(-c3ccccc3)n2)cc1OC (stereo not given) | . | . | -1 | . | -4 | .
CCOc1cc2c(cc1/C=C/C(=O)O)OC(C)C2 (stereo not given) | 1 | -12 | -1 | 4.7* | 0 | 4
CCOc1ccc(C2CC(c3ccc(CC)cc3)Nc3nc(N)nn32)cc1 (stereo not given) | 1 | -17 | 1 | 4.3* | -1 | 0
Cc1ccc(/C(N)=N/OC(=O)c2ccc3c(c2)OCO3)cc1 | 0 | -69 | 2 | 1 | 2 | -4
O=C(Nc1ccccc1)Nc1c(-c2ccccc2)nc2ncccn12 | . | . | -1 | . | 1 | .
COCCNC(=O)c1c(N)sc2c1CCCC2 | 1 | . | . | . | . | 50*
Cc1cc(C(=O)COC(=O)c2cccn2C)c(C)n1Cc1ccco1 | 6 | -66 | 4.1* | -4 | -1 | -3
COc1cc(OC)c(C(=O)Nc2ccc3ccccc3c2)cc1OC | 0 | -86 | . | 5.2* | . | -7
O=[N+]([O-])c1cccc(-n2nnnc2CNCc2ccccc2)c1 | 1 | 10 | -1 | 5.7* | -2 | -6
O=C(Cn1ccccc1=S)c1ccc(Cl)c(Cl)c1 | 0 | -21 | 0 | . | -3 | -4
COc1ccc(C2CC(c3ccccc3C)n3nc(N)nc3N2)cc1 (stereo not given) | 2 | -15 | 0 | 5.1* | -1 | 1
CN(CCc1ccccn1)C(=O)c1ccc2c(c1)ncn2C1CCCCC1 | . | . | 0 | . | -2 | .
COc1ccc2oc3ccccc3c(=O)c2c1 | -3 | -70 | 2 | 1 | 5 | 1
COc1ccc(Nc2nc(-c3cccs3)cs2)c(OC)c1 | 1 | -104 | 3 | 4.9* | 6 | 7
Cc1cccnc1Nc1nc(-c2ccc(F)cc2)cs1 | 2 | -193 | 3 | 6.2* | 6 | -2
COC(=O)C[C@@H]1CC[C@H]2[C@H](COc3ccc(NC(=O)Nc4ccc(C#N)cc4)cc3C(=O)N2C)O1 | . | . | -1 | . | -6 | .
Cc1nnsc1-c1c(C(=O)N2CCOCC2)c(C)nn1-c1ccccc1 | 5 | -7 | 0 | 0 | -3 | -5
COc1ccc(OC)c(N(CC(=O)N2CCCC2)S(C)(=O)=O)c1 | 0 | 1 | 0 | 4.5* | 0 | -6
Nc1nc(-c2cc3ccccc3o2)cs1 | 2 | -71 | 3 | 5.2* | 3 | 10
Cc1cc(C(=O)NNS(=O)(=O)c2cccc(Cl)c2)nn1C(C)(C)C | -1 | 12 | 0 | 4.2* | -4 | 0
CCOc1cc(C(=O)O/N=C(\N)c2ccccn2)cc(OCC)c1OCC | 3 | -79 | 0 | 0 | -1 | 5
